According to ChEMBL document CHEMBL3997766, “Synthesis and pre-clinical studies of new amino-acid ester thiazolide prodrugs” (Eur J Med Chem, 2017):

Assays:
Rattus norvegicus [1] = assay: Toxicity in Sprague-Dawley rat assessed as effect on respiratory rate by measuring breaths per minute at 100 to 1000 mg/kg administered as single dose via oral gavage; type: organism-based; conditions: in vivo
Procedure, shortened: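 Respiratory safety study: conscious rats, 3 groups of 6 (3M/3F), given single oral-gavage doses of 100, 300 or 1000 mg/kg, with an untreated control group. Respiratory rate (breaths per minute), tidal volume and minute volume were recorded, and mortality was noted.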

Rattus norvegicus [2] = assay: Toxicity in Sprague-Dawley rat assessed as effect on respiratory rate by measuring minute volume dose at 1000 mg/kg administered as single dose via oral gavage; type: organism-based; conditions: in vivo
Procedure, shortened: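 Conscious rats in three groups of six (3M/3F) got single oral gavage doses of 100, 300 or 1000 mg/kg, with an untreated control group. Respiratory rate (breaths per minute), tidal volume and minute volume were recorded.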

Rattus norvegicus [3] = assay: Toxicity in Sprague-Dawley rat assessed as body weight gain at 75 mg/kg administered as oral gavage qd for 28 consecutive days measured during last 2 weeks of dosing relative to control; type: organism-based; conditions: in vivo, 336 h
Procedure, shortened: (§1)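 Sub-acute study in Sprague-Dawley rats dosed orally with a suspension at 10, 30 and 75 mg/kg once daily for 28 consecutive days. Four groups of up to 30 rats each (15M/15F).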

Canis familiaris [4] = assay: Toxicity in Beagle dog up to 25 mg/kg, po administered as gelatin capsule once daily for 28 days measured on day 29; type: organism-based, Canis lupus familiaris; conditions: in vivo, 672 h
Procedure, shortened: (§2)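 Sub-acute study in Beagle dogs dosed orally by gelatin capsule at 5, 15 and 25 mg/kg once a day for 28 consecutive days.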

Canis familiaris [5] = assay: Toxicity in Beagle dog assessed as effect on coagulation up to 25 mg/kg, po administered as gelatin capsule once daily for 28 days measured on day 29; type: organism-based, Canis lupus familiaris; conditions: in vivo, 672 h; procedure, shortened: as §2
Rattus norvegicus [6] = assay: Neurotoxicity in Sprague-Dawley rat assessed as decreased activity at 1000 mg/kg administered via oral gavage as single dose after 4 to 24 hrs; type: toxicity, organism-based; conditions: in vivo
Procedure, shortened: (§3)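 Three groups of 10 rats (5M/5F) received a single dose by oral gavage of 100, 300 or 1000 mg/kg, and an untreated group served as control. Clinical signs of CNS effects were recorded at 4 and 24 h after treatment.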

Rattus norvegicus [7] = assay: Toxicity in Sprague-Dawley rat assessed as decrease in absolute kidney weight at 75 mg/kg administered as oral gavage qd for 28 consecutive days measured on day 29; type: organism-based; conditions: in vivo; procedure, shortened: as §1
Canis familiaris [8] = assay: Toxicity in Beagle dog assessed as early death at 5 to 25 mg/kg, po administered as gelatin capsule once daily for 28 days measured on day 29; type: organism-based, Canis lupus familiaris; conditions: in vivo, 672 h
Procedure, shortened: (§4)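 Sub-acute study in Beagle dogs: 5, 15 or 25 mg/kg/day given orally in a single gelatin capsule once a day for 28 consecutive days to assess systemic exposure and toxicity, with NOAEL determination.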

Rattus norvegicus [9] = assay: Elimination half life in Sprague-Dawley rat assessed as Tizoxanide level at 6.3 mg/kg, iv administered as single dose; type: ADME, organism-based; conditions: in vivo
Rattus norvegicus [10] = assay: Elimination half life in Sprague-Dawley rat assessed as Tizoxanide level at 28 mg/kg, po; type: ADME, organism-based; conditions: in vivo
Rattus norvegicus [11] = assay: Toxicity in Sprague-Dawley rat assessed as hemorrhage in duodenum at 75 mg/kg administered as oral gavage qd for 28 consecutive days followed by 2 weeks recovery period by microscopic method; type: organism-based; conditions: in vivo, 336 h; procedure, shortened: as §1
Plasma = assay: Drug metabolism in Sprague-Dawley rat assessed as tizoxanide-glucuronide formation in plasma at 30 mg/kg, po administered as single dose measured after 5 mins; type: ADME, organism-based; conditions: in vivo
Procedure, shortened: (§5)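 Plasma tizoxanide and tizoxanide glucuronide were measured and PK parameters derived. AUCs were dose-corrected to 30 mg/kg for bioavailability.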

Rattus norvegicus [12] = assay: Cmax in Sprague-Dawley rat assessed as Tizoxanide level in plasma at 30 mg/kg, po administered as single dose; type: ADME, organism-based; design: dose 30 mg/kg, route oral; conditions: in vivo
Procedure, shortened: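 Rats in groups of three received one compound as a single oral dose (30 mg/kg) or a single intravenous injection (6 mg/kg), with four compounds studied separately. Serial blood samples were drawn at 5, 10, 15 and 30 min and at 1, 2, 4, 8, 23 and 24 h post-dose. Plasma parent drug and metabolites were quantified and PK parameters were derived.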

Rattus norvegicus [13] = assay: Toxicity in Sprague-Dawley rat assessed as hemorrhage in stomach at 75 mg/kg administered as oral gavage qd for 28 consecutive days followed by 2 weeks recovery period by microscopic method; type: organism-based; conditions: in vivo, 336 h; procedure, shortened: as §1
Canis familiaris [14] = assay: Toxicity in Beagle dog assessed as effect on urinalysis parameters up to 25 mg/kg, po administered as gelatin capsule once daily for 28 days measured on day 29; type: organism-based, Canis lupus familiaris; conditions: in vivo, 672 h; procedure, shortened: as §2
Canis familiaris [15] = assay: Toxicity in Beagle dog assessed as organ weight up to 25 mg/kg, po administered as gelatin capsule once daily for 28 days; type: organism-based, Canis lupus familiaris; conditions: in vivo, 672 h; procedure, shortened: as §2
Rattus norvegicus [16] = assay: Toxicity in Sprague-Dawley rat assessed as decrease in serum total albumin level at 75 mg/kg administered as oral gavage qd for 28 consecutive days followed by 2 weeks recovery period measured on day 43; type: organism-based; conditions: in vivo, 336 h; procedure, shortened: as §1
Rattus norvegicus [17] = assay: Toxicity in Sprague-Dawley rat assessed as decrease in serum alanine transferase level at 75 mg/kg administered as oral gavage qd for 28 consecutive days followed by 2 weeks recovery period measured on day 43; type: organism-based; conditions: in vivo, 336 h; procedure, shortened: as §1
Rattus norvegicus [18] = assay: Toxicity in Sprague-Dawley rat assessed as eosinophilic cytoplasmic bodies in epithelial cells of duodenum at 75 mg/kg administered as oral gavage qd for 28 consecutive days followed by 2 weeks recovery period by microscopic method; type: organism-based; conditions: in vivo, 336 h; procedure, shortened: as §1
Rattus norvegicus [19] = assay: Neurotoxicity in Sprague-Dawley rat assessed as tremors at 1000 mg/kg administered as single dose via oral gavage after 4 to 24 hrs; type: toxicity, organism-based; conditions: in vivo; procedure, shortened: as §3
Rattus norvegicus [20] = assay: Oral bioavailability in Sprague-Dawley rat assessed as Tizoxanide-glucuronide level at 28 mg/kg; type: ADME, organism-based; conditions: in vivo
Procedure, shortened: (§6)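 Rats in groups of three got a single oral dose (30 mg/kg) or a single intravenous injection (6 mg/kg). Serial blood samples were taken at 5, 10, 15 and 30 min and at 1, 2, 4, 8, 23 and 24 h post-dose for plasma drug and glucuronide levels. Bioavailability came from oral versus intravenous AUC after dose correction to 30 mg/kg.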

Rattus norvegicus [21] = assay: Toxicity in Sprague-Dawley rat assessed as early death at 10 to 75 mg/kg administered as oral gavage qd for 28 consecutive days measured up to day 43; type: organism-based; conditions: in vivo
Procedure, shortened: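 Sub-acute study in Sprague-Dawley rats: 10, 30 or 75 mg/kg given orally once a day for 28 consecutive days as a yellow suspension. There were 4 groups of up to 30 rats each (15M/15F), including a control. Body weight, clinical observations and terminal findings were assessed.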

Rattus norvegicus [22] = assay: Tmax in Sprague-Dawley rat assessed as Tizoxanide in plasma at 6.3 mg/kg, iv administered as single dose; type: ADME, organism-based; conditions: in vivo; procedure, shortened: as §6
Canis familiaris [23] = assay: Toxicity in Beagle dog assessed as early death at 5 to 25 mg/kg, po administered as gelatin capsule once daily for 28 days followed by 2 weeks recovery period measured on day 43; type: organism-based, Canis lupus familiaris; conditions: in vivo; procedure, shortened: as §4
Rattus norvegicus [24] = assay: AUC (0 to t) in Sprague-Dawley rat assessed as tizoxanide-glucuronide level in plasma at 30 mg/kg, po administered as single dose; type: ADME, organism-based; conditions: in vivo; procedure, shortened: as §5
Rattus norvegicus [25] = assay: Elimination half life in Sprague-Dawley rat assessed as Tizoxanide level in plasma at 6.3 mg/kg, iv administered as single dose; type: ADME, organism-based; conditions: in vivo
Rattus norvegicus [26] = assay: Toxicity in Sprague-Dawley rat assessed as increase in serum chloride level at 30 mg/kg administered as oral gavage qd for 28 consecutive days followed by 2 weeks recovery period measured on day 43; type: organism-based; conditions: in vivo, 336 h; procedure, shortened: as §1

CC(C)(C)[C@H](N)C(=O)Oc1ccccc1C(=O)Nc1ncc([N+](=O)[O-])s1.Cl
Activity (Rattus norvegicus [1]): Toxic
Activity (Rattus norvegicus [2]): Toxic
Activity (Rattus norvegicus [3]): 4 to 5%
Activity (Canis familiaris [4]): Non-Toxic
Activity (Canis familiaris [5]): Non-Toxic
Activity (Rattus norvegicus [6]): Toxic
Activity (Rattus norvegicus [7]): Toxic
Activity (Canis familiaris [8]): Non-Toxic
beta t1/2 (Rattus norvegicus [9]): 22.8 min
beta t1/2 (Rattus norvegicus [10]): 33 min
Activity (Rattus norvegicus [11]): Non-Toxic
Drug metabolism (Plasma): Metabolite_Detected
Cmax (Rattus norvegicus [12]): 6190 ng/mL
Activity (Rattus norvegicus [13]): Non-Toxic
Activity (Canis familiaris [14]): Non-Toxic
Activity (Canis familiaris [15]): Non-Toxic
Activity (Rattus norvegicus [16]): Toxic
Activity (Rattus norvegicus [17]): Toxic
Activity (Rattus norvegicus [18]): Non-Toxic
Activity (Rattus norvegicus [19]): Toxic
F (Rattus norvegicus [20]): 13%
Activity (Rattus norvegicus [21]): Non-Toxic
Tmax (Rattus norvegicus [22]): 5 min
Activity (Canis familiaris [23]): Non-Toxic
AUCt (Rattus norvegicus [24]): 23600 ng·h/mL
beta t1/2 (Rattus norvegicus [25]): 22.8 min
Activity (Rattus norvegicus [26]): Toxic
